Consider ten compounds from ChEMBL document CHEMBL3603742, “Design, synthesis and cytotoxicity studies of dithiocarbamate ester derivatives of emetine in prostate cancer cell lines” (Bioorg Med Chem, 2015).

Where only a bound is given, the exact number is not on record here.

Holding throughout (assay type): functional, cell-based
Test [1] relates to LNCaP. Description: Cytotoxicity against human LNCAP cells after 3 days by MTT assay. Particulars: 72 h. The procedure, abridged: (§1)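 Human prostate lines from ATCC were kept in log phase in RPMI with 10% FBS, 1% L-glutamine and 1% penicillin-streptomycin at 37 °C, 5% CO2. PC3 and DU145 were seeded at 2.5 X 10^3 cells/well and LNCaP at 6 X 10^3 cells/well, then left 24 h. Cells were exposed continuously to 0.01–10 μM (0.1% DMSO final; DMSO controls), with MTT viability read on days 3, 5 and 7.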

Test [2] deals with PC-3. Description: Cytotoxicity against human PC3 cells after 3 days by MTT assay. Particulars: PC-3, 72 h. The gist of the method: as §1
(Tetrazolium assays rely on reduction of a dye to a coloured formazan, in cell work by metabolically active cells.)

Test [3] concerns DU-145. Description: Cytotoxicity against human DU145 cells after 3 days by MTT assay. Conditions: DU-145, 72 h. The gist of the method:
as §1

The subject of test [4] is LNCaP. Description: Cytotoxicity against human LNCAP cells after 5 days by MTT assay. Conditions: 120 h. The procedure, abridged:
as §1

The subject of test [5] is PC-3. The test can be described thus: Cytotoxicity against human PC3 cells after 5 days by MTT assay. Particulars: PC-3, 120 h. The procedure, abridged: as §1
Test [6] deals with DU-145. Description: Cytotoxicity against human DU145 cells after 5 days by MTT assay. Particulars: DU-145, 120 h. The procedure, abridged: as §1
The test system of test [7] is LNCaP. Description: Cytotoxicity against human LNCAP cells after 7 days by MTT assay. Particulars: 168 h. The procedure, abridged: as §1
Test [8] concerns PC-3. Description: Cytotoxicity against human PC3 cells after 7 days by MTT assay. Particulars: PC-3, 168 h. The procedure, abridged: as §1
The test system of test [9] is DU-145. The test can be described thus: Cytotoxicity against human DU145 cells after 7 days by MTT assay. Particulars: DU-145, 168 h. The gist of the method: as §1

On to `CCOC(=O)c1ccc(NC(=O)CSC(=S)N2CCc3cc(OC)c(OC)cc3[C@H]2C[C@H]2C[C@H]3c4cc(OC)c(OC)cc4CCN3C[C@@H]2CC)cc1`, for which the IC50 (as a rule, the point on the concentration scale where inhibition reaches its midpoint) was determined as 4670 nM in the test on LNCaP [1]; 4360 nM in the test with PC-3 [2]; 5160 nM in the test with DU-145 [3]; 2720 nM with LNCaP [4]; 2710 nM in the test on PC-3 [5]; 2900 nM in the test on DU-145 [6]. The values for the IC50 with LNCaP [7], in the test with PC-3 [8] and with DU-145 [9] were 1660 nM, 1900 nM and 2470 nM, respectively.
For the compound `CC[C@H]1CN2CCc3cc(OC)c(OC)cc3[C@@H]2C[C@@H]1C[C@@H]1c2cc(OC)c(OC)cc2CCN1C(=S)SCc1ccccc1`, the half-inhibitory concentration (IC50) with PC-3 [2] is 2540 nM; in the test with DU-145 [3], 2740 nM; in the test on LNCaP [4], 1890 nM; in the test with PC-3 [5] it was 2020 nM; with DU-145 [6], 2070 nM; in the test with LNCaP [7], 1310 nM. In addition, the IC50 in the test on DU-145 [9] is 1980 nM.
`CC[C@H]1CN2CCc3cc(OC)c(OC)cc3[C@@H]2C[C@@H]1C[C@@H]1c2cc(OC)c(OC)cc2CCN1C(=S)SCCN1C(=O)c2ccccc2C1=O`: the IC50 with LNCaP [1] came to 3220 nM; in the test with PC-3 [2], 3210 nM; in the test on DU-145 [3], 3810 nM; with LNCaP [4] it was 2800 nM; in the test with PC-3 [5] it was 2770 nM; in the test with DU-145 [6], 3580 nM. Also, the figures for the IC50 in the test on LNCaP [7], with PC-3 [8] and with DU-145 [9] were 2300 nM, 2380 nM and 3050 nM, respectively.
In the case of `CC[C@H]1CN2CCc3cc(OC)c(OC)cc3[C@@H]2C[C@@H]1C[C@@H]1c2cc(OC)c(OC)cc2CCN1C(=S)SCC(=O)c1ccc(Cl)cc1`, the IC50 turned out to be 5720 nM in the test with LNCaP [1]; 3590 nM in the test on PC-3 [2]; 3170 nM in the test with DU-145 [3]; 2310 nM in the test with LNCaP [4]; 2700 nM with PC-3 [5]; 3200 nM in the test on DU-145 [6]. Further, the figures for the IC50 in the test with LNCaP [7], in the test with PC-3 [8] and with DU-145 [9] were 1950 nM, 2690 nM and 2450 nM, respectively.
As to `CC[C@H]1CN2CCc3cc(OC)c(OC)cc3[C@@H]2C[C@@H]1C[C@@H]1c2cc(OC)c(OC)cc2CCN1C(=S)S`, the IC50 amounted to 565 nM in the test with LNCaP [1]; 442 nM in the test on PC-3 [2]; 377 nM in the test with DU-145 [3]; 88 nM in the test on LNCaP [4]; 91 nM in the test on PC-3 [5]; 80 nM in the test on DU-145 [6]. Also, half-maximal inhibition in the test with DU-145 [9] (IC50) was put at 79 nM.
As to `CCCCCCSC(=S)N1CCc2cc(OC)c(OC)cc2[C@H]1C[C@H]1C[C@H]2c3cc(OC)c(OC)cc3CCN2C[C@@H]1CC`, the IC50 was found to be 3660 nM with LNCaP [1]; 5980 nM in the test on PC-3 [2]; 3660 nM in the test on DU-145 [3]; 1610 nM in the test with LNCaP [4]; 3210 nM with PC-3 [5]; 3190 nM with DU-145 [6]. In addition, the IC50 with LNCaP [7] was determined as 1590 nM; in the test with PC-3 [8] it was 3030 nM; with DU-145 [9], 2300 nM.
Consider `CC[C@H]1CN2CCc3cc(OC)c(OC)cc3[C@@H]2C[C@@H]1C[C@@H]1c2cc(OC)c(OC)cc2CCN1C(=S)SCCC(N)=O`, for which the IC50 in the test on LNCaP [1] was 9220 nM; in the test on PC-3 [2], more than 10000 nM; with DU-145 [3], more than 10000 nM; in the test with LNCaP [4], 4730 nM; with PC-3 [5], 6560 nM; in the test on DU-145 [6] it was more than 10000 nM. Moreover, the IC50 was 3390 nM in the test with LNCaP [7], 5200 nM with PC-3 [8] and more than 10000 nM in the test with DU-145 [9].
Consider `CC[C@H]1CN2CCc3cc(OC)c(OC)cc3[C@@H]2C[C@@H]1C[C@@H]1c2cc(OC)c(OC)cc2CCN1C(=S)SCCCCC(=O)OC`, for which the IC50 came out at 4780 nM in the test with LNCaP [1]; 8260 nM with PC-3 [2]; 3220 nM in the test on DU-145 [3]; 2310 nM in the test with LNCaP [4]; 4860 nM with PC-3 [5]; 3150 nM in the test with DU-145 [6]. For the same compound, the IC50 with LNCaP [7] is 1760 nM; in the test with PC-3 [8], 4360 nM; with DU-145 [9], 2250 nM.
Regarding `CC[C@H]1CN2CCc3cc(OC)c(OC)cc3[C@@H]2C[C@@H]1C[C@H]1NCCc2cc(OC)c(OC)cc21` [EMETINE], the IC50 in the test with LNCaP [1] worked out at 37 nM; in the test with LNCaP [4], 27 nM; with LNCaP [7] it was 37 nM.
Turning to `CC[C@H]1CN2CCc3cc(OC)c(OC)cc3[C@@H]2C[C@@H]1C[C@@H]1c2cc(OC)c(OC)cc2CCN1C(=S)SCC(=O)Nc1ccc(Br)cc1`, the IC50 came to 5280 nM with LNCaP [1]; 3870 nM with PC-3 [2]; 5650 nM in the test with DU-145 [3]; 2190 nM in the test on LNCaP [4]; 2770 nM in the test on PC-3 [5]; 2800 nM in the test on DU-145 [6]. In addition, the IC50 with LNCaP [7] amounted to 1700 nM; with PC-3 [8], 1510 nM; in the test on DU-145 [9], 1600 nM.
